Like-named read-outs stand apart in the source and are kept apart here. Peptide text beside a SMILES is read from it. * marks the point of attachment. Cbz = O=C(OCc1ccccc1)*; CH2F = FC*
Assays:
[1] = read-out: KD for zinc; cited from earlier work
caspase-8 C360A = test: differential scanning fluorimetry thermal stability; assay type: binding; conditions: DSF; for TM Values, C360A: zinc salts at 50 μM; for effect on Tm of caspase-8 C360A: incubation with other metals
caspase-8 wild-type = test: as above; assay type: binding; conditions: DSF; for TM Values, Wild Type: zinc salts at 50 μM
[2] = test system: caspase-7 variant H131A/C171A; test: activity of caspase-7 variant in absence and presence of ZnCl2; assay type: biochemical; conditions: presence vs absence of ZnCl2
caspase-7 [3] = molecular target: T1, caspase-7 (Homo sapiens, UniProt P55210); test: caspase-7 cleavage of protein substrate PAK2, metal panel; assay type: biochemical
T1 sequence (P55210 24-198 limits assumed): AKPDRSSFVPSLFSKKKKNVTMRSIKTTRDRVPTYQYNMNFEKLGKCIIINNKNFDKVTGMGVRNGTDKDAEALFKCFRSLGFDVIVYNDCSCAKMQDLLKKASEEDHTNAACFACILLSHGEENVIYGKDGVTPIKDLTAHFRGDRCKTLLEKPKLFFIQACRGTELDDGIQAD
T1 sequence (P55210 207-303 limits assumed): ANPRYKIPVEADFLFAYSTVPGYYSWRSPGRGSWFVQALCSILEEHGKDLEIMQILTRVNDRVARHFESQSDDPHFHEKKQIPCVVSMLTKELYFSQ

caspase-3 [4] = molecular target: T2, caspase-3 (Homo sapiens, UniProt P42574); test: caspase-3 cleavage of protein substrates PAK2 and PARP, metal panel; assay type: biochemical
T2 sequence (P42574 29-175 limits assumed): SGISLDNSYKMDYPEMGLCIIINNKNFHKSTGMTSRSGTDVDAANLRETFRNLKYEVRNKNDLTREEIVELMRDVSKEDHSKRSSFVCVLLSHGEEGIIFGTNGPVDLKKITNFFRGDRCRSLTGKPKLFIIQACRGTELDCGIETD
T2 sequence (P42574 176-277 limits assumed): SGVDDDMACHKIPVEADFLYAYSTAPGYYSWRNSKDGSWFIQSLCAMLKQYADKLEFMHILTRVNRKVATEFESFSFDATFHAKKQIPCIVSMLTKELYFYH

caspase-3 [5] = molecular target: T2, caspase-3; test: caspase-3 cleavage of fluorogenic tetrapeptide substrate DEVD-AMC; assay type: biochemical
caspase-7 [6] = molecular target: T1, caspase-7; test: caspase-7 cleavage of fluorogenic tetrapeptide substrate DEVD-AMC; assay type: biochemical
caspase-8 [7] = molecular target: T3, caspase-8 (Homo sapiens, UniProt Q14790); test: size exclusion chromatography of caspase-8 oligomeric state; conditions: SEC after incubation
T3 sequence (Q14790 217-374 limits assumed): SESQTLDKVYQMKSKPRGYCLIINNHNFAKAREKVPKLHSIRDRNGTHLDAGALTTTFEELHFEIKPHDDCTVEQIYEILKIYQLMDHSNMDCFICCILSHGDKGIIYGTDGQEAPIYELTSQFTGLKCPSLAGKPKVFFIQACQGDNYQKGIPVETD
T3 sequence (Q14790 385-479 limits assumed): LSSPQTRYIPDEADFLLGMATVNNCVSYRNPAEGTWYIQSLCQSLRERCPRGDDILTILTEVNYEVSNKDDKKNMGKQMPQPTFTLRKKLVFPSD
Summary of the method: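 Oligomeric state of caspase-8 was resolved by size-exclusion chromatography into dimer and monomer peaks. Protein was run alone, after incubation with zVAD-FMK, or after inhibitor incubation followed by increasing zinc. Peak fractions were quantified as mean ± SEM from three experiments on three separate days.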

caspase-8 [8] = molecular target: T3, caspase-8; test: caspase-8 cleavage of procaspase-7; assay type: biochemical; conditions: metal panel
caspase-8 [9] = molecular target: T3, caspase-8; test: caspase-8 cleavage of fluorogenic tetrapeptide substrate LEHD-AMC; assay type: biochemical
caspase-6 [10] = molecular target: T4, caspase-6 (Homo sapiens, UniProt P55212); test: Fluozin-3 competition zinc affinity; assay type: binding; conditions: competition with Fluozin-3
T4 sequence (P55212 24-179 limits assumed): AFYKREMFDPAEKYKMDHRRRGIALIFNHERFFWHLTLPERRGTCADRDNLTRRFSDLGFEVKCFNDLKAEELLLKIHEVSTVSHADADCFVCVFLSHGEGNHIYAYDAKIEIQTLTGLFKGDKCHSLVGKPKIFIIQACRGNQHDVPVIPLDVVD
T4 sequence (P55212 194-293 limits assumed): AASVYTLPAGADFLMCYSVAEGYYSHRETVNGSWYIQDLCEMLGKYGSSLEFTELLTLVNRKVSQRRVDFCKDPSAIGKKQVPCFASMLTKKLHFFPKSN
Summary of the method: (§1)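 Caspase titrated into reactions holding a constant amount of zinc and the fluorescent zinc indicator Fluozin-3. Each reaction was left to reach equilibrium, then Fluozin-3 fluorescence was read, with signal falling as caspase competed for zinc. Mean ± SEM from three experiments on three separate days.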

caspase-8 [11] = molecular target: T3, caspase-8; test: Fluozin-3 competition zinc affinity; assay type: binding; conditions: competition with Fluozin-3
Summary of the method: as §1

caspase-3 [12] = molecular target: T2, caspase-3; test: zincon colorimetric zinc-binding stoichiometry; conditions: zincon absorbance at 620 nm
Summary of the method: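 Caspase-3 and -7 were tested alone or with the active site occupied by zVAD; caspase-8 wild type and C360A were also tested. Mean ± SEM from three experiments on three separate days.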

caspase-6 [13] = molecular target: T4, caspase-6; conditions: read-out: IC50 (unbuffered); cited from earlier work
caspase-3 [14] = molecular target: T2, caspase-3; test: Fluozin-3 competition zinc affinity; assay type: binding; conditions: competition with Fluozin-3
Summary of the method: as §1

caspase-3 [15] = molecular target: T2, caspase-3; conditions: cited from earlier work
caspase-6 [16] = molecular target: T4, caspase-6; test: caspase-6 cleavage of preferred fluorogenic tetrapeptide substrate; assay type: biochemical
[17] = metal panel, peptide substrate DEVD-AMC
[18] = panel of biologically relevant metals
[19] = read-out: IC50 Values Unbuffered, total zinc, no zinc buffer, 10 nM caspase
[20] = zinc buffered (NTA), mixed model of inhibition, global fit

O=C(O)c1ccccc1NN=C(N=Nc1cc(S(=O)(=O)O)ccc1O)c1ccccc1 [Zincon]
Kd [1]: 12000 nM

[Cl-].[Cl-].[Zn+2] [ZnCl2]
destabilization of caspase-8 C360A (Tm decrease) (caspase-8 C360A): 5 °C
TM Values, C360A (caspase-8 C360A): 41.5 ± 0.9 °C
destabilization of caspase-8 (Tm decrease) (caspase-8 wild-type): approximately 3 °C
TM Values, Wild Type (caspase-8 wild-type): 44.5 ± 0.4 °C
inhibition of variant activity [2]: inhibited by zinc in a similar fashion to wild-type
effect on cleavage of protein substrate PAK2 (caspase-7 [3]): inhibited
effect on cleavage of protein substrate PAK2 (caspase-3 [4]): completely inhibited

[Fe] [iron]
effect on Tm of caspase-8 C360A (caspase-8 C360A): failed to significantly alter

[Co] [cobalt]
effect on cleavage of protein substrate PAK2 (caspase-3 [4]): did not observe

O=S(=O)([O-])[O-].[Zn+2] [ZnSO4]
destabilization of caspase-8 C360A (Tm decrease) (caspase-8 C360A): 5 °C
TM Values, C360A (caspase-8 C360A): 41.6 ± 0.6 °C
destabilization of caspase-8 (Tm decrease) (caspase-8 wild-type): approximately 3 °C
TM Values, Wild Type (caspase-8 wild-type): 44.8 ± 0.3 °C
effect on cleavage of protein substrate PAK2 (caspase-7 [3]): inhibited
effect on cleavage of protein substrate PAK2 (caspase-3 [4]): completely inhibited

CC[C@H](C)[C@H](NC(C)=O)C(=O)N[C@@H](CCC(=O)O)C(=O)N[C@H](C(=O)N[C@H](C=O)CC(=O)O)[C@@H](C)O [Ac-IETD-CHO, acetyl-Ile-Glu-Thr-Asp-aldehyde, reference compound] (Ac-IETD-aldehyde)
TM Values, C360A (caspase-8 C360A): 46.4 ± 0.2 °C
Tm increase (caspase-8 wild-type): 27 °C
TM Values, Wild Type (caspase-8 wild-type): 75.5 ± 0.3 °C

[Ca+2] [calcium]
effect on Tm of caspase-8 C360A (caspase-8 C360A): failed to significantly alter

CC(NC(=O)C(NC(=O)OCc1ccccc1)C(C)C)C(=O)NC(CC(=O)O)C(=O)CF (stereo not drawn) [zVAD-FMK, carbobenzoxy-Val-Ala-Asp-fluoromethylketone, reference compound] (Cbz-Val-Ala-Asp-CH2F; configuration not given here)
inhibition of caspase activity (caspase-3 [5]; two-hour incubation): completely inhibited
inhibition of caspase activity (caspase-7 [6]; two-hour incubation): completely inhibited
caspase-8 eluting as dimer (caspase-8 [7]): 63%
caspase-8 eluting as monomer (caspase-8 [7]): 37%

[Cu] [Copper, copper]
effect on Tm of caspase-8 C360A (caspase-8 C360A): failed to significantly alter
effect on cleavage of protein substrate PAK2 (caspase-3 [4]): did not observe
effect on cleavage of procaspase-7 (C186A) (caspase-8 [8]): minor impact

COc1ccc(N(CC(=O)O)CC(=O)O)c(OCCOc2cc(-c3c4cc(F)c(=O)cc-4oc4cc(O)c(F)cc34)ccc2NCC(=O)O)c1 [Fluozin-3]
Kd [1]: 15 nM

[Cd] [Cadmium, cadmium]
activity remained (caspase-3 [5]; [17]): 39%
activity remained (caspase-7 [6]; [17]): 84%
activity remained (caspase-8 [9]; metal panel, peptide substrate LEHD-AMC): 12%
effect on cleavage of protein substrate PAK2 (caspase-7 [3]): had an inhibitory effect
effect on cleavage of protein substrate PARP (caspase-3 [4]): inhibitory effect
effect on cleavage of procaspase-7 (C186A) (caspase-8 [8]): minor impact

[Zn+2] [Zinc, zinc]
destabilization of caspase-8 C360A (Tm decrease) (caspase-8 C360A): 5 °C
effect on peptide substrate cleavage (caspase-3 [5]; [18]): inhibited
IC50 (caspase-3 [5]; [19]): 104 ± 26 nM
Ki (caspase-3 [5]; [20]): 6.9 nM
effect on peptide substrate cleavage (caspase-7 [6]; [18]): inhibited
IC50 (caspase-7 [6]; [19]): 1580 ± 750 nM
Ki (caspase-7 [6]; zinc buffered (citrate), mixed model of inhibition, global fit): 76.1 nM
zinc affinity (KD via Cheng-Prusoff) (caspase-6 [10]): low nanomolar affinity
zinc affinity (KD via Cheng-Prusoff) (caspase-8 [11]): low nanomolar affinity
zincs bound per caspase monomer (stoichiometry) (caspase-3 [12]): three
IC50 (caspase-6 [13]): 4500 nM
effect on peptide substrate cleavage (caspase-8 [9]; [18]): inhibited
IC50 (caspase-8 [9]; [19]): 367 ± 38 nM
Ki (caspase-8 [9]; [20]): 4.3 nM
effect on cleavage of protein substrate PARP (caspase-3 [4]): inhibitory effect
zinc affinity (KD via Cheng-Prusoff) (caspase-3 [14]): low nanomolar affinity
zinc concentration at which caspase-3 is inhibited (caspase-3 [15]): ≥ 1.7 nM
caspase-8 eluting as dimer (caspase-8 [7]): 10%
caspase-8 eluting as monomer (caspase-8 [7]): 90%
effect on cleavage of procaspase-7 (C186A) (caspase-8 [8]): significant impact
IC50 (caspase-6 [16]; [19]): 4530 ± 1100 nM
Ki (caspase-6 [16]; zinc buffered (NTA), assumed noncompetitive): 2.6 nM

Source: article PMC5959779 (ACS chemical biology, 2018)
